Assay results from ChEMBL document CHEMBL1139377, “Induced association of mu opioid (MOP) and type 2 cholecystokinin (CCK2) receptors by novel bivalent ligands” (J Med Chem, 2009).

How the values were obtained:
[1] = target: T1, Gastrin/cholecystokinin type B receptor (Homo sapiens) (UniProt P32239); assay: Binding affinity to CCK2R-MOPR coexpressed in CHO cells assessed per mg of protein by [125I] CCK-26-33 displacement assay; type: cell-based
T1 sequence (whole entry): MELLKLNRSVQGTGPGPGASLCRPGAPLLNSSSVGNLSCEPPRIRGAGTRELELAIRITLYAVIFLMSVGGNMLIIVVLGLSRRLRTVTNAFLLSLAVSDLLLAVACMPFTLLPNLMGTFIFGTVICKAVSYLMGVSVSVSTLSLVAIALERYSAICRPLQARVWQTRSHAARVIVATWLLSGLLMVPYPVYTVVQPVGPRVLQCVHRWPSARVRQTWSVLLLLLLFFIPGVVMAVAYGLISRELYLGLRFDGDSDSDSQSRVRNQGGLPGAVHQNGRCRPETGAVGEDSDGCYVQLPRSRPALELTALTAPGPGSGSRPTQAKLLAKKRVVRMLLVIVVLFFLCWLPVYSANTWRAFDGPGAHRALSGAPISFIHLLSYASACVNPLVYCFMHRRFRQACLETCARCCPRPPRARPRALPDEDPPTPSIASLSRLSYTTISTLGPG
Summary of the method: (§1)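 Membranes came from CHO-K1 cells stably expressing CCK2 receptor alone or with MOP receptor. They were incubated with 125I-D-Tyr-Gly-[(Nle28,31)CCK-26-33] (1-5 pM) plus increasing unlabeled ligand for 90 min at room temperature in KRH, pH 7.4, with 0.2% BSA and soybean trypsin inhibitor. Nonspecific binding was set with 1 μM CCK. Bound ligand was filtered and gamma counted; Ki and Bmax (pmol/mg protein) were taken from LIGAND analysis. Mean±S.E.M., 3-5 experiments.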

[2] = target: T1, Gastrin/cholecystokinin type B receptor (Homo sapiens); assay: Binding affinity to CCK2 receptor expressed in CHO cells assessed per mg of protein; type: cell-based; summary of the method: as §1
[3] = target: T2, Mu-type opioid receptor (Homo sapiens, UniProt P35372); assay: Binding affinity to mu opioid receptor expressed in CHO cells assessed per mg of protein; type: cell-based
Summary of the method: (§2)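 Membranes came from CHO cells stably expressing MOP receptor alone or with CCK2 receptor. They were incubated with [3H]DAMGO (0.4 nM) plus increasing unlabeled ligand for 2 h at room temperature in KRH, pH 7.4, with 0.2% BSA and soybean trypsin inhibitor. Nonspecific binding was set with 1 μM DAMGO. Samples were filtered on PEI-soaked GF/C and scintillation counted; Ki and Bmax (pmol/mg protein) came from LIGAND analysis. Mean±S.E.M., 3-5 experiments.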

[4] = target: T3, Gastrin/cholecystokinin type B receptor (Homo sapiens, UniProt P32239); assay: Activity at CCK2R-MOPR coexpressed in CHO cells co-transfected with delta-6-Galphaqi4-myr assessed as intracellular calcium release by FLIPR; type: functional, cell-based
T3 sequence (P32239 whole entry): T1 sequence (whole entry)
Summary of the method: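 CHO cells stably expressing CCK2R were grown to 90% confluence, then transiently co-transfected by lipofectamine with MOPR and chimeric Gqi4-myr constructs. After 24 h they were seeded into 96-well plates and used the next day. Ca2+ mobilization was read with a FLIPR calcium kit on a FlexStation3, giving EC50 (nM); number of runs in parentheses.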

[5] = target: T2, Mu-type opioid receptor; assay: Displacement of [3H]DAMGO from mu opioid receptor expressed in CHO cells; type: cell-based; summary of the method: as §2
[6] = target: T3, Gastrin/cholecystokinin type B receptor; assay: Displacement of [125I]CCK-26-33 from CCK2 receptor expressed in CHO cells; type: cell-based
Summary of the method: (§3)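 CHO-K1 cell lines stably expressing CCK2 receptor alone or with MOP receptor; receptor-enriched membranes from density gradient centrifugation. (1-5 pM) and increasing concentrations of unlabeled ligand, 90 min, room temperature, KRH pH 7.4 with 0.2% BSA and soybean trypsin inhibitor. Filtration, gamma counting; nonsaturable binding with 1 μM CCK. Ki from LIGAND analysis; 3-5 independent experiments.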

[7] = tested on: Mus musculus; assay: Antinociceptive activity in icv dosed ICR mouse by tail flick assay; type: functional
Summary of the method: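 Male ICR mice (17-25 g) received i.c.v. injections (5 μL, under 1% DMSO) while conscious. Radiant-heat tail flick was measured at peak time from a 10-60 min time course, expressed as %MPE. At least three groups of 8-10 mice per dose-response, each mouse used once. ED50 (pmol/mouse) with 95% CI came from nonlinear regression.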

[8] = target: T3, Gastrin/cholecystokinin type B receptor; assay: Displacement of [125I]CCK-26-33 from CCK2R-MOPR coexpressed in CHO cells; type: cell-based; summary of the method: as §3
[9] = tested on: Mus musculus; assay: Antinociceptive activity in icv dosed ICR mouse after 24 hrs by tail flick assay; type: functional
Summary of the method: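 24 h tolerance in male ICR mice: the day-1 ED80 i.c.v. dose (5 μL, under 1% DMSO) was given again 24 h later to the same mouse, after confirming antinociception had returned to baseline. Radiant-heat tail flick was read at peak time (10-20 min) and expressed as %MPE.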

T2 sequence (P35372 whole entry): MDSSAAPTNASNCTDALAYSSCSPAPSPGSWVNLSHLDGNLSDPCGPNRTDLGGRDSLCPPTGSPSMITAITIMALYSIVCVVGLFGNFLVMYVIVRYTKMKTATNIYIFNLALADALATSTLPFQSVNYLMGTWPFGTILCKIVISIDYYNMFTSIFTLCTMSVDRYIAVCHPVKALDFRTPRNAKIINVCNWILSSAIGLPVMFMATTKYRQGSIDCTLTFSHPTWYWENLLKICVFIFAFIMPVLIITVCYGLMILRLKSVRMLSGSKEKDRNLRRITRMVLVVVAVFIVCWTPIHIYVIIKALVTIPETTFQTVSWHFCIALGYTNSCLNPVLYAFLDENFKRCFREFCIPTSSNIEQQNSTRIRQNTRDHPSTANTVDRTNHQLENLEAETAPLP

SMILES	Bmax [1] [pmol]	Bmax [2] [pmol]	Bmax [3] [pmol]	EC50 [4] [nM]	Ki ([5]; read-out: Ki) [nM]	Ki [6] [nM]	ED50 [7] [pmol]	Ki [8] [nM]	ED50 [9] [pmol]	Ki ([5]; cho)
Cc1cccc(NC(=O)N[C@@H]2N=C(c3ccccc3)c3ccccc3N(C)C2=O)c1	9.1	14.4								
C[C@@H](NC(=O)[C@@H](N)Cc1ccc(O)cc1)C(=O)NCC(=O)N(C)[C@@H](Cc1ccccc1)C(=O)NCCO [DAMGO]			9.2	2.66						
CNC(=O)COCC(=O)NCCCCCCNC(=O)COCC(=O)NCCOc1cccc(NC(=O)N[C@@H]2N=C(c3ccccc3)c3ccccc3N(C)C2=O)c1	9.5	16		< 10000						
CN1C(=O)[C@H](NC(=O)Nc2cccc(OCCNC(=O)COCC(=O)NCCNC(=O)COCC(=O)N[C@H]3CC[C@@]4(O)[C@H]5Cc6cc(O)cc7c6[C@@]4(CCN5C)[C@H]3O7)c2)N=C(c2ccccc2)c2ccccc21	12.4	10.3	7.7	119	5.7	71	390	33	71.29	
CN1C(=O)[C@H](NC(=O)Nc2cccc(OCCNC(=O)COCC(=O)NCCCCCCNC(=O)COCC(=O)N[C@H]3CC[C@@]4(O)[C@H]5Cc6cc(O)cc7c6[C@@]4(CCN5C)[C@H]3O7)c2)N=C(c2ccccc2)c2ccccc21	10.9	18.5	7.4		29.4	260	2020	77	64.33	
CN1C(=O)[C@H](NC(=O)Nc2cccc(OCCNC(=O)COCC(=O)NNC(=O)COCC(=O)N[C@H]3CC[C@@]4(O)[C@H]5Cc6cc(O)cc7c6[C@@]4(CCN5C)[C@H]3O7)c2)N=C(c2ccccc2)c2ccccc21	9.5	16	9.8		8.3	356	47.41	57	84.45	
CNC(=O)COCC(=O)NCCCCNC(=O)COCC(=O)N[C@H]1CC[C@@]2(O)[C@H]3Cc4cc(O)cc5c4[C@@]2(CCN3C)[C@H]1O5			9.3	572			51.93		40.74	29.8
CN1C(=O)[C@H](NC(=O)Nc2cccc(OCCNC(=O)COCC(=O)N[C@H]3CC[C@@]4(O)[C@H]5Cc6cc(O)cc7c6[C@@]4(CCN5C)[C@H]3O7)c2)N=C(c2ccccc2)c2ccccc21	9.3	14	12.4		24.1	223	3036	210	57.31	
